# Laboratory results reported in ChEMBL document CHEMBL1154191, “Evaluation of spirocyclic 3-(3-fluoropropyl)-2-benzofurans as sigma1 receptor ligands for neuroimaging with positron emission tomography” (J Med Chem, 2009).
# Columns and labels:
# [1] = Chemical stability in solution of 0.9% NaCl, phosphate buffer saline and Tris-HCl up to 120 mins; format: physicochemical; details: 2 h
# Muscle tissue = experiment: Biodistribution in CD1 mouse muscle assessed per gram of wet tissue at 400 to 600 kBq, iv after 60 mins post-injection by gamma counting in presence of 1 mg/kg, ip sigma 1/sigma 2 receptor antagonist haloperidol treated before compound addition; format: organism-based; parameters: route intravenous; details: in vivo, 1 h
# Summary of the method: (§1)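 They were killed at 60 min pi, and organs were weighed and γ-counted as % ID/g wet tissue. Comparison with controls used Student's t test (independent, two-tailed).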
# [2] = Chemical stability assessed as occurrence of defluorination by radio-TLC and analytical radio-HPLC; format: physicochemical
# Liver [3] = experiment: Biodistribution in CD1 mouse liver assessed per gram of wet tissue at 400 to 600 kBq, iv after 120 mins post-injection by gamma counting; format: ADME, organism-based; details: in vivo, 2 h
# Summary of the method: (§2)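 Female CD-1 mice (~8-12 weeks, 20-28 g) were fasted 24 h with free water. Conscious mice got 400-600 kBq [¹⁸F] tracer in saline by tail vein. At 5, 30, 60 or 120 min (n=4-5 per time) they were anesthetized, blood and urine sampled, then killed by cervical dislocation. Organs were weighed and γ-counted, giving % ID/g wet tissue.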
# [4] = Biodistribution in CD1 mouse gonad assessed per gram of wet tissue at 400 to 600 kBq, iv after 60 mins post-injection by gamma counting in presence of 1 mg/kg, ip sigma 1/sigma 2 receptor antagonist haloperidol treated before compound addition; format: organism-based; parameters: dose 1 mg/kg, route intravenous; details: in vivo, 1 h
# Summary of the method: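 Blocking arm in fasted female CD-1 mice (n=5). […] Animals were killed at 60 min post-injection, and organs were weighed and γ-counted as % ID/g wet tissue. Percent change was taken against the 60 min control group, with two-tailed unpaired Student's t test.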
# Brain = experiment: Biodistribution in CD1 mouse brain assessed per gram of wet tissue at 400 to 600 kBq, iv after 60 mins post-injection by gamma counting; format: ADME, organism-based; details: in vivo, 1 h; summary of the method: as §2
# Kidney = experiment: Biodistribution in CD1 mouse kidney assessed per gram of wet tissue at 400 to 600 kBq, iv after 60 mins post-injection by gamma counting; format: ADME, organism-based; details: in vivo, 1 h; summary of the method: as §2
# Stomach [5] = experiment: Biodistribution in CD1 mouse stomach assessed per gram of wet tissue at 400 to 600 kBq, iv after 120 mins post-injection by gamma counting; format: ADME, organism-based; details: in vivo, 2 h
# Summary of the method: (§3)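 Female CD-1 mice (~8-12 weeks, 20-28 g), habituated ≥48 h and fasted 24 h with water available. The [18F] tracer (>150 GBq/μmol at end of synthesis) was given in 200 μL saline into the tail vein of conscious animals. At each time point, n=4-5, mice were anaesthetised, blood and urine sampled, then killed by cervical dislocation. Organs were weighed and γ-counted, and values calculated as % ID/g wet tissue.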
# Femur [6] = experiment: Biodistribution in CD1 mouse femur assessed per gram of wet tissue at 400 to 600 kBq, iv after 5 mins post-injection by gamma counting; format: ADME, organism-based; details: in vivo; summary of the method: as §2
# [7] = Biodistribution in CD1 mouse urine assessed per gram of wet bladder at 400 to 600 kBq, iv after 60 mins post-injection by gamma counting in presence of 1 mg/kg, ip sigma 1/sigma 2 receptor antagonist haloperidol treated before compound addition; format: organism-based; parameters: route intravenous; details: in vivo, 1 h; summary of the method: as §1
# [8] = Drug uptake in CD1 mouse adrenal gland at 400 to 600 kBq, iv after 120 mins post-injection by gamma counting relative to initial uptake; format: ADME, organism-based; details: in vivo, 2 h
# Summary of the method: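 Organ % ID/g was measured by γ-counting after tail-vein injection of 400-600 kBq [18F] tracer in saline to fasted female CD-1 mice (n=4-5 per time). The 120 min pi value is expressed relative to the initial (5 min pi) uptake.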
# Blood = experiment: Biodistribution in CD1 mouse blood assessed per gram of wet tissue at 400 to 600 kBq, iv after 5 mins post-injection by gamma counting; format: ADME, organism-based; details: in vivo; summary of the method: as §2
# Liver [9] = experiment: Biodistribution in CD1 mouse liver assessed per gram of wet tissue at 400 to 600 kBq, iv after 30 mins post-injection by gamma counting; format: ADME, organism-based; details: in vivo, 0.5 h; summary of the method: as §3
# [10] = Biodistribution in CD1 mouse gonad assessed per gram of wet tissue at 400 to 600 kBq, iv after 120 mins post-injection by gamma counting; format: ADME, organism-based; details: in vivo, 2 h; summary of the method: as §2
# Stomach [11] = experiment: Biodistribution in CD1 mouse stomach assessed per gram of wet tissue at 400 to 600 kBq, iv after 60 mins post-injection by gamma counting; format: ADME, organism-based; details: in vivo, 1 h; summary of the method: as §3
# [12] = Biodistribution in CD1 mouse gonad assessed per gram of wet tissue at 400 to 600 kBq, iv after 30 mins post-injection by gamma counting; format: ADME, organism-based; details: in vivo, 0.5 h; summary of the method: as §2
# [13] = Biodistribution in CD1 mouse adrenal gland assessed per gram of wet tissue at 400 to 600 kBq, iv after 60 mins post-injection by gamma counting; format: ADME, organism-based; details: in vivo, 1 h; summary of the method: as §2
# Spleen = experiment: Biodistribution in CD1 mouse spleen assessed per gram of wet tissue at 400 to 600 kBq, iv after 120 mins post-injection by gamma counting; format: ADME, organism-based; details: in vivo, 2 h; summary of the method: as §3
# Heart = experiment: Biodistribution in CD1 mouse heart assessed per gram of wet tissue at 400 to 600 kBq, iv after 30 mins post-injection by gamma counting; format: ADME, organism-based; details: in vivo, 0.5 h; summary of the method: as §2
# [14] = Biodistribution in CD1 mouse thymus assessed per gram of wet tissue at 400 to 600 kBq, iv after 120 mins post-injection by gamma counting; format: ADME, organism-based; details: in vivo, 2 h; summary of the method: as §3
# Stomach [15] = experiment: Biodistribution in CD1 mouse stomach assessed per gram of wet tissue at 400 to 600 kBq, iv after 30 mins post-injection by gamma counting; format: ADME, organism-based; details: in vivo, 0.5 h; summary of the method: as §3
# [16] = Ratio of drug level in cerebellum to plasma in CD1 mouse at 400 to 600 kBq, iv after 120 mins post-injection; format: ADME, organism-based
# Summary of the method: (§4)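 Female CD-1 mice (~8-12 weeks, 20-28 g), fasted 24 h with free water; 400-600 kBq tracer in 200 μL saline by tail vein into conscious animals. Killed at set times pi (n=4-5 per time); blood and organs weighed, γ-counted, expressed as % ID/g wet tissue; ratio from cerebellum and plasma uptake.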
# [17] = Ratio of drug level in cerebellum to plasma in CD1 mouse at 400 to 600 kBq, iv after 5 mins post-injection; format: ADME, organism-based; summary of the method: as §4
# Femur [18] = experiment: Biodistribution in CD1 mouse femur assessed per gram of wet tissue at 400 to 600 kBq, iv after 120 mins post-injection by gamma counting; format: ADME, organism-based; details: in vivo, 2 h; summary of the method: as §2
# Cerebellum = experiment: Biodistribution in CD1 mouse cerebellum assessed per gram of wet tissue at 400 to 600 kBq, iv after 120 mins post-injection by gamma counting; format: ADME, organism-based; details: in vivo, 2 h; summary of the method: as §2
# Mus musculus = experiment: Plasma concentration in CD1 mouse assessed per gram of wet tissue at 400 to 600 kBq, iv after 5 mins post-injection by gamma counting; format: ADME, organism-based; details: in vivo
# Summary of the method: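 Female CD-1 mice (~8-12 weeks, 20-28 g), fasted 24 h with free access to water. 400-600 kBq [18F] tracer in 200 μL saline given by tail vein to conscious mice. At 5, 30, 60 or 120 min pi (n=4-5 per time) mice anaesthetised, blood taken, then euthanised. Samples weighed, γ-counted, %ID/g wet tissue calculated.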
# Pancreas = experiment: Biodistribution in CD1 mouse pancreas assessed per gram of wet tissue at 400 to 600 kBq, iv after 5 mins post-injection by gamma counting; format: ADME, organism-based; details: in vivo; summary of the method: as §3
# Liver [19] = experiment: Biodistribution in CD1 mouse liver assessed per gram of wet tissue at 400 to 600 kBq, iv after 60 mins post-injection by gamma counting; format: ADME, organism-based; details: in vivo, 1 h; summary of the method: as §3
structure (smiles),measurement,setting,value
[18F]CCCC1OC2(CCN(Cc3ccccc3)CC2)c2ccccc21 (stereo not drawn),Stability,[1],Stable
same,Drug uptake,Muscle tissue,0.9 %ID
same,Stability,[2],Stable
same,Drug uptake,Liver [3],2.93 %ID
same,Drug uptake,[4],4.92 %ID
same,Drug uptake,Brain,2.27 %ID
same,Drug uptake,Kidney,5.14 %ID
same,Drug uptake,Stomach [5],3.12 %ID
same,Drug uptake,Femur [6],2.17 %ID
same,Drug uptake,[7],22.5 %ID
same,Drug uptake,[8],> 70%
same,Drug uptake,Blood,1.44 %ID
same,Drug uptake,Liver [9],4.28 %ID
same,Drug uptake,[10],4.16 %ID
same,Drug uptake,Stomach [11],3.17 %ID
same,Drug uptake,[12],4.11 %ID
same,Drug uptake,[13],7.78 %ID
same,Drug uptake,Spleen,4.65 %ID
same,Drug uptake,Heart,3.75 %ID
same,Drug uptake,[14],2.86 %ID
same,Drug uptake,Stomach [15],5.13 %ID
same,Kp at 2 h,[16],5.48
same,Kp at 5 min,[17],2.49
same,Drug uptake,Femur [18],6.64 %ID
same,Drug uptake,Cerebellum,2.41 %ID
same,Drug uptake,Mus musculus,1.85 %ID
same,Drug uptake,Pancreas,8.76 %ID
same,Drug uptake,Liver [19],3.24 %ID
